Each structure is given as a SMILES string. Inconclusive results are not listed. Active and inactive are the calls of the source.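 How the source made its calls: active means compounds raising caspase signal whose fitted AC50 is at most tenfold their top valid tested dose; inconclusive means flat fit at 30 to 70% activation, or poor fit; inactive means the rest.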

A word on the AC50: it is the concentration giving half of the maximal activity seen.

System in one experiment: not listed separately
Briefly: caspase-3/7 activation in MEF A1-2A-BIM cells, dose response, A1 (BCL2A1) inhibitor project, cell-based, luminescence, dry powder, set 3 (AID 488858). Particulars: MEF A1-2A-BIM cells, caspase-3/7 luminescence; at 150 µM (top of the series). The method, boiled down:
(§1)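 Material: A1-dependent A1-2A-BIM mouse embryonic fibroblasts; Quantity: 2500 cells per well; Buffer or medium: RPMI medium with 10% FBS; Dosing: pinned compound dose series; Times: 3 h compound at 37 °C, 1 h reagent at RT; Signal: caspase-3/7 DEVD luminescence.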
Turning to `COc1cc(/C=C(/C#N)c2nc3ccccc3[nH]2)ccc1OCC(=O)Nc1ccccc1C(C)C`, the caspase activation is 0.201% (inactive).
The same measure, in the same setting: the value for `CC(=O)OC(C)(C)/C=C/C(=O)[C@](C)(O)C1[C@H](O)C[C@@]2(C)C3CC=C4C(C[C@H](O)C(=O)C4(C)C)[C@]3(C)C(=O)C[C@]12C` (some centres undefined) was 1.66% (inactive).

In the next experiment the test system is MEF A1-2A-BIM cells, caspase-3/7 luminescence. The description is as above.
Conditions: not given
The method, boiled down: as §1
As for `Cc1c(CCOC(=O)c2ccc(N3CCOCC3)c([N+](=O)[O-])c2)sc[n+]1CC#N`, the AC50 was 10.7 µM.
On to `CCc1cc2c(=O)c(-c3cnn(-c4ccccc4)c3)c(C)oc2cc1OCC(=O)Nc1cccc(C)c1`, for which the concentration at half-maximal activity (AC50) was 5.41 µM.
In the case of `Nc1nc(F)nc2c1ncn2[C@@H]1O[C@H](CO)[C@@H](O)[C@H]1O`, the AC50 is 2.87 µM.
The same measure, in the same setting: for `O=C(Oc1cccc(/C=N/Nc2nc(Nc3ccccc3)nc(N3CCOCC3)n2)c1)c1ccco1` the value was 4.23 µM; for `Cn1c(=NC(=O)CCl)sc2ccccc21`, 4 µM; for `Cc1cc(C(=O)CCl)c(C)n1CCc1ccc(Cl)cc1`, 6.06 µM.
As to `Cc1cccc(NC(=O)/C(C#N)=C/c2cn(CC(=O)NCc3ccco3)c3ccccc23)c1`, the AC50 is 5.6 µM.
The same measure, in the same setting: the value for `CCc1nnc(NC(=O)c2nc(S(=O)(=O)Cc3ccccc3)ncc2Cl)s1` was 15.6 µM; that for `C=C1[C@@H](C)[C@H]2[C@H](Cc3ccccc3)NC(=O)[C@]23OC(=O)/C=C\[C@H](O)CCC[C@@H](C)C/C=C/[C@H]3[C@@H]1O` was 2.72 µM; that for `C=C1[C@@H](C)[C@H]2[C@H](Cc3ccccc3)NC(=O)[C@]23[C@H](OC(C)=O)/C=C/[C@](C)(O)C(=O)[C@@H](C)C/C=C/[C@H]3[C@@H]1O` was 1.2 µM.
Still for that read-out and setting: the value for `COc1cc(CN2CCN(c3cc(C)ccc3C)CC2)ccc1O` was 10.6 µM; that for `Cc1cccc(CS(=O)(=O)c2ncc(Cl)c(C(=O)Nc3nnc(C(C)C)s3)n2)c1` was 12.6 µM.
With `CCOC(=O)CSC1=N/C(=C/c2ccc(-n3cncn3)cc2)C(=O)N1C(C)=O`, the AC50 is 9.77 µM.
On the same count and under the same terms, for `Cc1ccc(Sc2c([N+](=O)[O-])c(=O)n(C)c3ccccc23)cc1` the value was 21 µM; for `CC(=O)N[C@H]1[C@H](O[C@H]2CC[C@@]3(C)C(CC[C@]4(C)C3CC=C3[C@@H]5CC(C)(C)CC[C@]5(C(=O)OC5OCC(O)C(O)C5O)C(O)C[C@]34C)C2(C)C)O[C@H](COC2OCC(O)C(OC3OCC(O)C(O)C3O)C2O)[C@@H](O[C@@H]2O[C@@H](C)[C@H](O)[C@@H](O)[C@H]2O[C@@H]2O[C@@H](C)[C@H](O)[C@@H](O)[C@H]2O)[C@@H]1O` (some centres undefined), 9.71 µM.
The same measure, in the same setting: for `O=C(CCl)N=c1sccn1Cc1ccccc1Cl` the value was 1.06 µM.
Same read-out and setting: the value for `CC(C)(C)n1nc(-c2ccc(Cl)cc2)c2c(N)ncnc21` was 6.5 µM; that for `C/C1=C/C(=O)O[C@@H]2C[C@@H](CC[C@H](C)/C=C\CC1)O[C@@](O)(C1CSC(=O)N1)C2` (some centres undefined) was 0.37 µM.
As for `Cc1ccc(CS(=O)(=O)c2ncc(Cl)c(C(=O)Nc3nnc(C(C)C)s3)n2)cc1`, the AC50 was 12.3 µM.
Same read-out and setting: for `COc1ccc(N(C(=O)CCl)C(C(=O)NCCc2ccccc2)c2cccs2)cc1Cl` (centres undefined) the value was 0.236 µM.
In the case of `CCSc1nnc(NC(=O)c2nc(S(=O)(=O)Cc3ccc(F)cc3)ncc2Cl)s1`, the AC50 was 14.4 µM.
On the same count and under the same terms, for `Cc1c(C=O)c(C=O)c(C)n1Cc1ccccc1` the value was 6.27 µM.

The record behind these values is PubChem BioAssay AID488858 (Broad Institute, 2010).
